Screens (PubChem)
MEKK3 PB1 HTS = raises or lowers MEK5 binding to the human MEKK3 PB1 domain; 290,000 tested, 1.4% active; binding response (% of control), % at 10 µM; bead-based flow cytometry, Alexa488-MEK5 binding to MEKK3; actives lie on both sides; 0 = blocked by unlabeled MEK5, 100 = vehicle; Q99759;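 active = binding response more than 3 SD above or below the average of its plate-row segment, actives on both sides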;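 note: Alexa488 bead fluorescence after subtracting the streptavidin-only scavenger bead signal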
Target sequence (Q99759 whole entry, looked up, the tested form may be a part): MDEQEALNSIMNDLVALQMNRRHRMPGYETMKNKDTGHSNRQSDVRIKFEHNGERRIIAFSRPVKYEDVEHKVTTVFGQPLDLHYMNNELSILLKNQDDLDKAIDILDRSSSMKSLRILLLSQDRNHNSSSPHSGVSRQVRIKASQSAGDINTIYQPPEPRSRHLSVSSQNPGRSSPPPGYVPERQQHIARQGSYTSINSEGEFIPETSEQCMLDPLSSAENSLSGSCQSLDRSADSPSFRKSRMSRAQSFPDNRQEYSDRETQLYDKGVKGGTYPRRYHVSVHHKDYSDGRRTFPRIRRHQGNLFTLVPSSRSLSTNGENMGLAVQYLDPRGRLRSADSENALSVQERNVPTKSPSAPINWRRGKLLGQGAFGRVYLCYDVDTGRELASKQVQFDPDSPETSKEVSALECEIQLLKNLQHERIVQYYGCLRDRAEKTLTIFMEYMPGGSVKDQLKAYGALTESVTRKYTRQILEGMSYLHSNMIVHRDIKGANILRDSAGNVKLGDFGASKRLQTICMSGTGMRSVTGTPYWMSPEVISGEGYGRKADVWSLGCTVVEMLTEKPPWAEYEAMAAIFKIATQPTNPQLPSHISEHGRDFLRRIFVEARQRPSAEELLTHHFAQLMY
MEKK2 WT-MEK5 = raises or lowers MEK5 binding to wildtype human MEKK2 PB1 domain; Q9Y2U5; bead flow cytometry, Alexa488-MEK5 binding to MEKK2 WT; actives lie on both sides; binding response (% of control), % at 10 µM; 290,000 tested, 1.1% active; AID 1531; in the data active = binding response below about 67% or above about 130%
UBC13 inh = blocks human UBC13 polyubiquitin chain formation; 330,000 tested, 0.47% active; TR-FRET; inhibition, % at 20 µM; in the data active = inhibition above about 45%, passing the limit was not always enough
Target sequence (P61088 whole entry, looked up): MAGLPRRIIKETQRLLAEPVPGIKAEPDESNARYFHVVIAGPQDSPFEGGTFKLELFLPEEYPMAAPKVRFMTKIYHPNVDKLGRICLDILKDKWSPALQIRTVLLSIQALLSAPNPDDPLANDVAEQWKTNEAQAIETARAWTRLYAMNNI
Apaf1 inhib = blocks human Apaf-1 apoptosome activity | O14727 | reconstituted apoptosome caspase-3 activity, DEVD-Rh110 fluorescence | inhibition, % at 20 µM | 330,000 tested, 0.71% active | AID 489030; active = inhibition of at least 40% at 20 µM
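Medium: Hepes buffer, pH 7.5 / System: biochemical Apaf-1 apoptosome reconstitution / Measured by: Rh110 fluorescence, excitation 480 nm, emission 540 nm / Times: compound with Apaf-1, dATP, procaspase-3 30 min, then 50 min reaction, room temperature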
MEKK2mut PB1 HTS = signal of MEK5 binding to mutant human MEKK2 PB1 domain; AID 1530; bead flow cytometry, Alexa488-MEK5 binding to MEKK2 mutant; percent response, % at 10 µM; 290,000 tested, 0.35% active; in the data active = percent response above about 24%, passing the limit was not always enough
Pemphigus Ab inh = human desmoglein-3 autoantibody binding inhibition. 310,000 tested, 0.48% active. binding (percent of control), % at 10 µM. P32926. DSG3-coupled beads, scFv-anti-DSG3-GFP binding, flow cytometry; stronger effect = lower value. AID 588358;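 active = binding more than 3 SD below its plate's average and above zero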;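 note: hits lower antibody fragment binding to DSG3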
MEKK2wt confirm = raises or lowers MEK5 binding to wildtype human MEKK2, retest | shares compounds with MEKK3 PB1 HTS | bead flow cytometry, Alexa488-MEK5 binding to MEKK2 WT; actives lie on both sides | binding response (% of control), % at 10 µM | 5,900 tested, 2.4% active; in the data active = binding response below about 16% or above about 210%; inactive = in between
MEKK2mut confirm = signal of MEK5 binding to mutant human MEKK2, retest; shares compounds with MEKK3 PB1 HTS; bead flow cytometry, Alexa488-MEK5 binding to MEKK2 mutant; percent response, % at 10 µM; 5,900 tested, 2% active; AID 1893; in the data active = percent response mostly above about 71%, no sharp cut-off; inactive = mostly below about 38%;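 note: higher means compound restores mutant binding toward wildtype level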
MEKK3 confirm = MEKK3-MEK5 PB1 inhibition, single concentration confirmation. shares compounds with MEKK3 PB1 HTS. bead flow cytometry, Alexa488-MEK5 binding to MEKK3; stronger effect = lower value. binding response (% of control), % at 10 µM. 5,900 tested, 1.8% active;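 active = binding response below 72% of control, or above a set upper limit, though filed actives all read lower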
Of the large screens only hits and unclear results are named; the others gave an inactive call (follow-up assays come after a bar, where shown); [ ] = dose if it differs, or a comment. Only some compounds are listed: those with a hit (about 3.2% of all), similar ones and a draw of the others.

CCc1nccn1-c1cc(C(C)(C)C)nc2c(-c3ccc(Cl)cc3)cnn12	MEKK3 PB1 HTS 151 | MEKK2wt confirm inactive | MEKK2mut confirm inactive | MEKK3 confirm inactive
Cc1noc(C)c1S(=O)(=O)N1CCC(C(=O)N2CCC(C)CC2)CC1	none
CC(C)OC(=O)C(C)Oc1ccc(C(=O)NCCc2ccccc2)cc1 (stereo unspecified)	MEKK3 PB1 HTS 123.0 | MEKK2wt confirm inactive | MEKK2mut confirm inactive | MEKK3 confirm inactive
CC1CCCCC12NC(=O)N(CC(=O)c1ccc(Cl)s1)C2=O (stereo unspecified)	none
COC(=O)c1ccc(C)c(-n2c(C)cc(C=O)c2C)c1	MEKK3 PB1 HTS 150 | MEKK2wt confirm inactive | MEKK2mut confirm inactive | MEKK3 confirm inactive
Cc1cc2oc3ccc(NCCCN4CCOCC4)cc3c(=O)c2cc1C	MEKK2 WT-MEK5 144 | MEKK2wt confirm inactive | MEKK2mut confirm inactive | MEKK3 confirm inactive
CC(C)CCNC(=O)NC(=O)CSc1nnc2ccccn12	none
C(=C\c1nc(-c2cccnc2)no1)/c1ccccc1	MEKK3 PB1 HTS 3.0[inhibitor], MEKK2 WT-MEK5 6.0[inhibitor] | MEKK2wt confirm inactive | MEKK2mut confirm inactive | MEKK3 confirm inactive
CC1C(C)C(O)(c2ccccc2)CCN1C (stereo unspecified)	MEKK3 PB1 HTS 130.0 | MEKK2wt confirm inactive | MEKK2mut confirm inactive | MEKK3 confirm inactive
O=C(COc1ccccc1)NCc1nnc2c3ccccc3c(-c3ccccc3)nn12	MEKK3 PB1 HTS 149.0 | MEKK2wt confirm inactive | MEKK2mut confirm inactive | MEKK3 confirm inactive
Cc1c(N2C(=O)c3ccc(Br)cc3C2=O)c(=O)n(-c2ccccc2)n1C	MEKK3 PB1 HTS 2.0[inhibitor], MEKK2 WT-MEK5 3.0[inhibitor] (no result: Pemphigus Ab inh) | MEKK2wt confirm inactive | MEKK2mut confirm inactive | MEKK3 confirm inactive
Cc1nc2sccn2c(=O)c1CCN1CCC(=C(c2ccccc2)c2ccc(F)cc2)CC1	MEKK2 WT-MEK5 157, Apaf1 inhib 42 (no result: Pemphigus Ab inh) | MEKK2wt confirm inactive | MEKK2mut confirm inactive | MEKK3 confirm inactive
CCc1nc(C)ccc1OC(=O)C12CC3CC(CC(C3)C1)C2	MEKK2 WT-MEK5 138 (no result: Pemphigus Ab inh) | MEKK2wt confirm inactive | MEKK2mut confirm inactive | MEKK3 confirm inactive
C/C(=N\NC(=O)c1cccc([N+](=O)[O-])c1)c1ccncc1	MEKK3 PB1 HTS 49[inhibitor] | MEKK2wt confirm inactive | MEKK2mut confirm inactive | MEKK3 confirm inactive
Cc1ccc(/C=C/C(=O)NCCCn2ccnc2)cc1	MEKK3 PB1 HTS 3.0[inhibitor], MEKK2 WT-MEK5 5.0[inhibitor] | MEKK2wt confirm inactive | MEKK2mut confirm inactive | MEKK3 confirm inactive
CCC1OC2(C)OC(=N)C1(C#N)C(C#N)(C#N)C2c1ccccc1 (stereo unspecified)	none
N#Cc1ccccc1NC(=O)COC(=O)CCc1ccccc1	none
CCCCNc1c([N+](=O)[O-])cc(C)cc1[N+](=O)[O-]	none
O=c1[nH]c(SCC2CCCCO2)nc2ccccc12 (stereo unspecified)	MEKK3 PB1 HTS 73[inhibitor] | MEKK2wt confirm inactive | MEKK2mut confirm inactive | MEKK3 confirm inactive
COc1ccc(OCC(=O)N2CCc3ccccc32)c([N+](=O)[O-])c1	none (no result: MEKK3 PB1 HTS, MEKK2 WT-MEK5, UBC13 inh, Apaf1 inhib, MEKK2mut PB1 HTS)
O=C1C(=C(c2ccccc2)N2CCOCC2)Cc2ccccc21	none (no result: MEKK3 PB1 HTS, MEKK2 WT-MEK5, UBC13 inh, Apaf1 inhib, MEKK2mut PB1 HTS)
CCc1cccc(NC(=O)CCc2c(C)nn(-c3ccc(N4CCCCC4)nn3)c2C)c1	none
CCOC(=O)c1c(NC(=O)Cn2cnc([N+](=O)[O-])n2)sc2c1CCCC2	MEKK3 PB1 HTS 130 | MEKK2wt confirm inactive | MEKK2mut confirm inactive | MEKK3 confirm inactive
CCC(C)NCCOc1cccc(Br)c1 (stereo unspecified)	MEKK3 PB1 HTS 157.0 | MEKK2wt confirm inactive | MEKK2mut confirm inactive | MEKK3 confirm inactive
O=C(Nc1cccc(S(=O)(=O)N2CCCC2)c1)c1ccc2c(c1)OCO2	none
CCOc1ccccc1NC(=O)NC1CCN(CC(=O)Nc2ccc3c(c2)OCCO3)CC1	MEKK3 PB1 HTS 75[inhibitor] | MEKK2wt confirm inactive | MEKK2mut confirm inactive | MEKK3 confirm inactive
CC(=O)Nc1ccc(-c2cc(-c3ccc(NC(C)=O)cc3)nc(-c3ccccc3)n2)cc1	none
C#CCOCCOCCOCCNc1nc(N2CCN(C(=O)[C@H](CCCCN)n3cc(CC(C)O)nn3)CC2)nc(N2CCN(C(=O)[C@H](Cc3ccc(O)cc3)n3cc(CCO)nn3)CC2)n1 (stereo partly specified)	none (no result: MEKK3 PB1 HTS, MEKK2 WT-MEK5, UBC13 inh, Apaf1 inhib, MEKK2mut PB1 HTS)
CCOc1ccccc1NC(=O)COC(=O)C12CC3CC(CC(O)(C3)C1)C2	none (no result: MEKK3 PB1 HTS, MEKK2 WT-MEK5, MEKK2mut PB1 HTS)
Cc1ccc(C)c(NS(=O)(=O)c2cc(C(=O)NCc3ccccn3)ccc2C)c1	none
O=C(Nc1cccc(C(F)(F)F)c1)N1CCC(c2nc(-c3ccc(F)cc3)no2)CC1	MEKK2 WT-MEK5 173 | MEKK2wt confirm inactive | MEKK2mut confirm inactive | MEKK3 confirm inactive
CC(=O)c1ccc(NC(=S)Nc2ccc3[nH]c(=O)[nH]c3c2)cc1	MEKK3 PB1 HTS 5.0[inhibitor], MEKK2 WT-MEK5 7.0[inhibitor] | MEKK2wt confirm inactive | MEKK2mut confirm inactive | MEKK3 confirm inactive
CCOC(=O)C1CCN(C(=O)Cc2ccc(OC)c(OC)c2)CC1	MEKK3 PB1 HTS 81[inhibitor] | MEKK2wt confirm inactive | MEKK2mut confirm inactive | MEKK3 confirm inactive
COc1ccc(/C=C/C(=O)NCCCN2CCCCCC2)cc1	MEKK2 WT-MEK5 155.0, MEKK2mut PB1 HTS 28.0 | MEKK2wt confirm inactive | MEKK2mut confirm inactive | MEKK3 confirm inactive
COc1ccc(/C=C2\N=C3CCCCCN3C2=O)cc1OC	none (no result: Pemphigus Ab inh)
O=[N+]([O-])c1ccc(C[n+]2cccc3ccc4cccnc4c32)cc1	none
COC(=O)c1cn(-c2nc(C)c3c(n2)CCC3)nn1	none
CC1(OC(=O)C2CCCC2)C(=O)C=C2C=C(c3ccsc3)N(CC3CC3)C=C2C1=O (stereo unspecified)	none
CCOC(=O)c1ccc(N2C(=O)CC(Nc3ccc(O)cc3)C2=O)cc1 (stereo unspecified)	MEKK3 PB1 HTS 128 | MEKK2wt confirm inactive | MEKK2mut confirm inactive | MEKK3 confirm inactive
Cc1cccc(OC(C)C(=O)N2CCN(Cc3ccc4c(c3)OCO4)CC2)c1 (stereo unspecified)	none
